Measured values published in ChEMBL document CHEMBL1135606, “Synthesis, stability, and antimalarial activity of new hydrolytically stable and water-soluble (+)-deoxoartelinic acid” (J Med Chem, 2002).
In brackets after ≈: the same amount, converted by molar mass.

What was measured:
Plasmodium falciparum [1] = assay: In vitro antimalarial activity against chloroquine-resistant Plasmodium falciparum K1; type: functional; conditions: read-out: ED50 (the source's name)
Outline: (§1)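 Asexual P. falciparum (3D7 or K1) in A+ erythrocytes, RPMI 1640, 5% hematocrit, 37 °C, 5% CO2. Synchronized ring stages at 1% parasitemia. Triplicate 3-fold dilutions from a final top concentration of 30 µg/mL. 24 h incubation, then [3H]-hypoxanthine (0.1 µCi/well) for a further 24 h. Incorporation read by scintillation counting; ED50 from curve fitting.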

Plasmodium falciparum [2] = assay: In vitro antimalarial activity against chloroquine-sensitive Plasmodium falciparum 3D7; type: functional; conditions: read-out: ED50 (the source's name); outline: as §1
Mus musculus [3] = assay: In vivo antimalarial activity against Plasmodium chabaudi in mice (Mus musculus) and its survival rate reported; type: functional
Mus musculus [4] = assay: In vivo antimalarial activity against Plasmodium chabaudi in mice (Mus musculus) and its survival was reported; type: functional
[5] = Half life was reported; type: ADME
Outline: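 Simulated stomach acid stability: compound at 1 mg/mL in 0.01 N HCl, pH 2.0, sealed, 37 °C. Acetal-type compounds sampled at 0–1400 min; non-acetal-type at 2–14 days. Remaining drug quantified by reverse-phase C-18 HPLC (ammonium acetate/acetonitrile, internal standard). Half-life from pseudo-first-order disappearance.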

Mus musculus [6] = assay: Percent of infected erythrocytes in Blood schizonticidal activity against Plasmodium chabaudi in mice at a concentration of 10 mg/kg/day on day 2; type: functional
Mus musculus [7] = assay: Percent of infected erythrocytes in Blood schizonticidal activity against Plasmodium chabaudi in mice at a concentration of 10 mg/kg/day on day 3; type: functional
Mus musculus [8] = assay: Percent of infected erythrocytes in Blood schizonticidal activity against Plasmodium chabaudi in mice at a concentration of 10 mg/kg/day on day 1; type: functional
Outline: (§2)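 Female BALB/c mice (18–20 g, SPF), groups of five, infected iv on day 1 with 1 × 10^7 P. chabaudi ANKA-infected erythrocytes. Dosing ip began 2 h post-inoculation, once daily for 4 days, at 10 mg/kg/day in 10% DMSO/PBS. On day 5, Giemsa-stained smears; ≥1000 red cells counted; % infected erythrocytes per mouse, compared with controls.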

Mus musculus [9] = assay: Percent of infected erythrocytes in Blood schizonticidal activity against Plasmodium chabaudi in mice at a concentration of 10 mg/kg/day on day 5; type: functional; outline: as §2
Mus musculus [10] = assay: Percent of infected erythrocytes in Blood schizonticidal activity against Plasmodium chabaudi in mice at a concentration of 10 mg/kg/day on day 4; type: functional; outline: as §2

## CCO[C@H]1O[C@@H]2O[C@@]3(C)CC[C@H]4[C@H](C)CC[C@@H]([C@H]1C)[C@@]24OO3 [ARTEMOTIL]
Plasmodium falciparum [1]
  EC50: 0.9 ng/mL (≈ 2.88 nM)
Plasmodium falciparum [2]
  EC50: 0.2 ng/mL (≈ 0.64 nM)
Mus musculus [3]
  Survival rate: 60%
Mus musculus [4]
  Survival: 3
[5]
  half-life: 11 h

## C[C@H]1[C@H](OC(=O)CCC(=O)O)O[C@@H]2O[C@@]3(C)CC[C@H]4[C@H](C)CC[C@@H]1[C@@]24OO3 [ARTESUNATE]
Plasmodium falciparum [1]
  EC50: 0.6 ng/mL (≈ 1.56 nM)
Plasmodium falciparum [2]
  EC50: 0.2 ng/mL (≈ 0.52 nM)

## C[C@@H]1CC[C@H]2[C@@H](C)C(=O)O[C@@H]3O[C@@]4(C)CC[C@@H]1[C@]32OO4 [ARTEMISININ]
Plasmodium falciparum [1]
  EC50: 0.7 ng/mL (≈ 2.48 nM)
Plasmodium falciparum [2]
  EC50: 2.9 ng/mL (≈ 10.3 nM)

## CCN(CC)CCCC(C)Nc1ccnc2cc(Cl)ccc12 (stereo not drawn) [CHLOROQUINE]
Mus musculus [6]
  Infected erythrocytes: 71.3%
Plasmodium falciparum [1]
  EC50: 220 ng/mL (≈ 688 nM)
Mus musculus [7]
  Infected erythrocytes: 62.1%
Plasmodium falciparum [2]
  EC50: 8 ng/mL (≈ 25 nM)
Mus musculus [3]
  Survival rate: 0%
Mus musculus [4]
  Survival: 0
Mus musculus [8]
  Infected erythrocytes: 65%
Mus musculus [9]
  Infected erythrocytes: 81.3%
Mus musculus [10]
  Infected erythrocytes: 82.4%

## C[C@H]1[C@@H](CCc2ccc(C(=O)O)cc2)O[C@@H]2O[C@]3(C)CC[C@H]4[C@H](C)CC[C@@H]1[C@@]24OO3
Mus musculus [6]
  Infected erythrocytes: 0.5%
Plasmodium falciparum [1]
  EC50: 0.6 ng/mL (≈ 1.44 nM)
Mus musculus [7]
  Infected erythrocytes: 2.9%
Plasmodium falciparum [2]
  EC50: 1.1 ng/mL (≈ 2.64 nM)
Mus musculus [3]
  Survival rate: 100%
Mus musculus [4]
  Survival: 5
Mus musculus [8]
  Infected erythrocytes: 0.5%
[5]
  half-life: 259 h
Mus musculus [9]
  Infected erythrocytes: 0.3%
Mus musculus [10]
  Infected erythrocytes: 0.5%

## C[C@@H]1[C@H](OCc2ccc(C(=O)O)cc2)O[C@@H]2O[C@@]3(C)CC[C@@H]4[C@@H](C)CC[C@@H]1[C@]24OO3 [ARTELINIC ACID]
Plasmodium falciparum [1]
  EC50: 1.4 ng/mL (≈ 3.35 nM)
Plasmodium falciparum [2]
  EC50: 4 ng/mL (≈ 9.56 nM)
[5]
  half-life: 13.1 h

## CCCC[C@H]1O[C@@H]2O[C@]3(C)CC[C@H]4[C@H](C)CC[C@@H]([C@H]1C)[C@@]24OO3
[5]
  half-life: 187 h

## C[C@@H]1CC[C@H]2[C@@H](C)CO[C@@H]3O[C@]4(C)CC[C@@H]1[C@]32OO4 [DEOXOARTEMISININ]
[5]
  half-life: 245 h
